Results as given in ChEMBL document CHEMBL2384939, “Synthesis of pyrazolo[1,5-a]pyrimidine linked aminobenzothiazole conjugates as potential anticancer agents” (Bioorg Med Chem Lett, 2013).
Calls of active or inactive are those of the source. The rule behind the calls is not given here.

How the values were obtained:
A549 [1] = test: Cell cycle arrest at human A549 cells assessed as accumulation at G2/M phase at 2 uM after 48 hrs by propidium iodide-staining-based FACS flow cytometric analysis (reference value: 13.17%); assay type: functional
MDA-MB-231 = test: Cytotoxicity against human MDA-MB-231 cells after 48 hrs by MTT assay; assay type: functional; details: MDA-MB-231, 48 h
NCI-H23 = test: Cytotoxicity against human NCI-H23 cells after 48 hrs by MTT assay; assay type: functional; details: NCI-H23, 48 h
SNB-75 = test: Cytotoxicity against human SNB75 cells after 48 hrs by MTT assay; assay type: functional; details: SNB-75, 48 h
A549 [2] = test: Cell cycle arrest at human A549 cells assessed as accumulation at sub G1 phase at 2 uM after 48 hrs by propidium iodide-staining-based FACS flow cytometric analysis (reference value: 1.02%); assay type: functional
OVCAR-3 = test: Cytotoxicity against human OVCAR3 cells after 48 hrs by MTT assay; assay type: functional; details: OVCAR-3, 48 h
SNB-19 = test: Cytotoxicity against human SNB19 cells after 48 hrs by MTT assay; assay type: functional; details: SNB-19, 48 h
A549 [3] = test: Cell cycle arrest at human A549 cells assessed as accumulation at S phase at 2 uM after 48 hrs by propidium iodide-staining-based FACS flow cytometric analysis (reference value: 4.48%); assay type: functional
T47D = test: Cytotoxicity against human T47D cells after 48 hrs by MTT assay; assay type: functional
SF-268 = test: Cytotoxicity against human SF268 cells after 48 hrs by MTT assay; assay type: functional; details: SF-268, 48 h
NCI-H460 = test: Cytotoxicity against human NCI-H460 cells after 48 hrs by MTT assay; assay type: functional; details: NCI-H460, 48 h
SK-MEL-2 = test: Cytotoxicity against human SK-MEL-2 cells after 48 hrs by MTT assay; assay type: functional; details: SK-MEL-2, 48 h
NCI-H226 = test: Cytotoxicity against human NCI-H226 cells after 48 hrs by MTT assay; assay type: functional; details: NCI-H226, 48 h
HOP-92 = test: Cytotoxicity against human HOP92 cells after 48 hrs by MTT assay; assay type: functional; details: HOP-92, 48 h
A549 [4] = test: Induction of apoptosis in human A549 cells assessed as formation of apoptotic bodies at 2 uM after 48 hrs by Hoechst staining assay; assay type: functional, cell-based
Outline: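 A549 cells (10,000 per 18-mm coverslip) grown 24 h, then given 2 µM compound for 48 h, with 0.001% DMSO vehicle and roscovitine controls. Hoechst 33258 (0.5 mg/mL) in 4% paraformaldehyde was added for 30 min. Randomly chosen fields were imaged by fluorescence microscopy and apoptotic cells scored manually by cytoplasmic condensation, apoptotic bodies and nuclear fragmentation.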

Malme-3M = test: Cytotoxicity against human MALME-3M cells after 48 hrs by MTT assay; assay type: functional
ACHN = test: Cytotoxicity against human ACHN cells after 48 hrs by MTT assay; assay type: functional, cell-based
Outline: (§1)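 MTT assay: […] were plated in DMEM with 10% FBS and incubated for 24 h at 37 °C under CO2. Compounds diluted in culture medium were added alongside a vehicle control for 48 h. MTT (10 µl of a 5 mg/ml stock) was added for a further 4 h. The supernatant was then removed, the formazan dissolved in DMSO, and absorbance read at 540 nm. IC50 was derived.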

SR = test: Cytotoxicity against human SR cells after 48 hrs by MTT assay; assay type: functional
IGROV-1 = test: Cytotoxicity against human IGROV1 cells after 48 hrs by MTT assay; assay type: functional; details: IGROV-1, 48 h
SN12C = test: Cytotoxicity against human SN12C cells after 48 hrs by MTT assay; assay type: functional
A549 [5] = test: Induction of apoptosis in human A549 cells assessed as DNA fragmentation at 2 uM after 48 hrs by agarose gel electrophoresis; assay type: functional, cell-based
Outline: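 A549 cells (1×10^6) seeded in six-well plates for 24 h, then exposed to 2 µM compound or roscovitine for 48 h and pelleted. Lysate treated with SDS and RNase-A (2 h, 56 °C), then proteinase K (2 h, 37 °C). DNA precipitated with ammonium acetate/cold ethanol, dissolved in TE, and laddering resolved on 2% agarose gel against a 50 bp marker.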

BT-549 = test: Cytotoxicity against human BT549 cells after 48 hrs by MTT assay; assay type: functional; details: BT-549, 48 h
A549 [6] = test: Cell cycle arrest at human A549 cells assessed as accumulation at S phase at 1 uM after 48 hrs by propidium iodide-staining-based FACS flow cytometric analysis (reference value: 4.48%); assay type: functional
SF-539 = test: Cytotoxicity against human SF539 cells after 48 hrs by MTT assay; assay type: functional; details: SF-539, 48 h
NCI-H522 = test: Cytotoxicity against human NCI-H522 cells after 48 hrs by MTT assay; assay type: functional; details: NCI-H522, 48 h
M14 = test: Cytotoxicity against human M14 cells after 48 hrs by MTT assay; assay type: functional; details: M14, 48 h
OVCAR-8 = test: Cytotoxicity against human OVCAR8 cells after 48 hrs by MTT assay; assay type: functional; details: OVCAR-8, 48 h
SK-OV-3 = test: Cytotoxicity against human SKOV3 cells after 48 hrs by MTT assay; assay type: functional; details: SK-OV-3, 48 h
CCRF-CEM = test: Cytotoxicity against human CCRF-CEM cells after 48 hrs by MTT assay; assay type: functional
A549 [7] = test: Cell cycle arrest at human A549 cells assessed as accumulation at G2/M phase at 1 uM after 48 hrs by propidium iodide-staining-based FACS flow cytometric analysis (reference value: 13.17%); assay type: functional
A498 = test: Cytotoxicity against human A498 cells after 48 hrs by MTT assay; assay type: functional; details: A498, 48 h
A549 [8] = test: Induction of apoptosis in human A549 cells assessed as reduction of Cdk1 expression at 2 uM after 48 hrs by Western blot analysis; assay type: functional, cell-based
Outline: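 5×10^5 A549 cells grown 24 h, then treated with 2 µM compound for 48 h. Lysis in ice-cold RIPA with protease inhibitors, protein by Bradford, 50 µg per lane on 12% SDS-PAGE, PVDF transfer. Probed overnight at 4 °C with mouse monoclonal anti-Cdk1, β-actin as loading control, chemiluminescent detection.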

A549 [9] = test: Cell cycle arrest at human A549 cells assessed as accumulation at G0/G1 phase at 1 uM after 48 hrs by propidium iodide-staining-based FACS flow cytometric analysis (reference value: 81.33%); assay type: functional
MCF7 = test: Cytotoxicity against human MCF7 cells after 48 hrs by MTT assay; assay type: functional, cell-based; details: MCF7, 48 h; outline: as §1
SF-295 = test: Cytotoxicity against human SF295 cells after 48 hrs by MTT assay; assay type: functional; details: SF-295, 48 h
K562 = test: Cytotoxicity against human K562 cells after 48 hrs by MTT assay; assay type: functional; details: K562, 48 h

SMILES | Activity (A549 [1]) [%] | GI50 (MDA-MB-231) [µM] | GI50 (NCI-H23) [µM] | GI50 (SNB-75) [µM] | Activity (A549 [2]) [%] | GI50 (OVCAR-3) [µM] | GI50 (SNB-19) [µM] | Activity (A549 [3]) [%] | GI50 (T47D) [µM] | GI50 (SF-268) [µM] | GI50 (NCI-H460) [µM] | GI50 (SK-MEL-2) [µM] | GI50 (NCI-H226) [µM] | GI50 (HOP-92) [µM] | Activity (A549 [4]) | GI50 (Malme-3M) [µM] | GI50 (ACHN) [µM] | IC50 (ACHN) [µM] | GI50 (SR) [µM] | GI50 (IGROV-1) [µM] | further results
O=C(Nc1nc2ccccc2s1)c1cc(-c2ccc(F)cc2)n2nc(-c3ccccc3)cc2n1 | 64.7 | 2.3 | 2.8 | 1.7 | 3.75 | 1.9 | 5.2 | 6.8 | 3.3 | 3.8 | 2.1 | 3.1 | 6.3 | 1.6 | Active | 3.7 | 2.2 | 3.46 | 3.9 | 4.3 | GI50 (SN12C): 6.4 µM; Activity (A549 [5]): Active; GI50 (BT-549): 2 µM; Activity (A549 [6]): 6.1%; GI50 (SF-539): 2.6 µM; GI50 (NCI-H522): 2.5 µM; GI50 (M14): 3.1 µM; GI50 (OVCAR-8): 2.1 µM; GI50 (SK-OV-3): 2.3 µM; GI50 (CCRF-CEM): 1.8 µM; Activity (A549 [7]): 44.54%; GI50 (A498): 1.8 µM; Activity (A549 [8]): Active; Activity (A549 [9]): 35.34%; GI50 (MCF7): 5.2 µM; IC50 (MCF7): 2.29 µM; GI50 (SF-295): 4.1 µM; GI50 (K562): 4.2 µM
COc1cc(-c2cc(C(=O)Nc3nc4ccccc4s3)nc3cc(-c4ccccc4)nn23)cc(OC)c1OC | 52.45 | 5.6 | 11.5 | 2.7 | 9.05 | 13.3 | 16.7 | 6.32 | 21.4 | 4.5 | 29 | 11.2 | 27 | 0.7 | Active | 12 | 45.7 | 4.36 | 19.7 | 56 | GI50 (SN12C): 85 µM; Activity (A549 [5]): Active; GI50 (BT-549): 6.3 µM; Activity (A549 [6]): 5.9%; GI50 (SF-539): 1.3 µM; GI50 (NCI-H522): 1.9 µM; GI50 (M14): 2.3 µM; GI50 (OVCAR-8): 5.3 µM; GI50 (SK-OV-3): 12.5 µM; GI50 (CCRF-CEM): 54 µM; Activity (A549 [7]): 40.05%; GI50 (A498): 9.2 µM; Activity (A549 [8]): Active; Activity (A549 [9]): 42.29%; GI50 (MCF7): 22.4 µM; IC50 (MCF7): 2.88 µM; GI50 (SF-295): 10.6 µM; GI50 (K562): 25 µM
